Bioassay records: PubChem BioAssay, several laboratories
sPLA2-III inh = human group III sPLA2 inhibitors, primary screen, biochemical, QFRET, BODIPY PC-A2 liposome substrate. Group 3 secretory phospholipase A2 (Homo sapiens), Q9NZ20. QFRET BODIPY PC-A2 liposome hydrolysis, fluorescence. inhibition, % at 12.2 µM. 370,000 tested, 0.56% active;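 active = inhibition above mean plus 3 SD of compounds lying within the high and low control bounds, cut at about 19% in these data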;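 note: 0% = median of test compound wells and 100% = no enzyme DMSO wells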
Target sequence (Q9NZ20 whole entry, looked up): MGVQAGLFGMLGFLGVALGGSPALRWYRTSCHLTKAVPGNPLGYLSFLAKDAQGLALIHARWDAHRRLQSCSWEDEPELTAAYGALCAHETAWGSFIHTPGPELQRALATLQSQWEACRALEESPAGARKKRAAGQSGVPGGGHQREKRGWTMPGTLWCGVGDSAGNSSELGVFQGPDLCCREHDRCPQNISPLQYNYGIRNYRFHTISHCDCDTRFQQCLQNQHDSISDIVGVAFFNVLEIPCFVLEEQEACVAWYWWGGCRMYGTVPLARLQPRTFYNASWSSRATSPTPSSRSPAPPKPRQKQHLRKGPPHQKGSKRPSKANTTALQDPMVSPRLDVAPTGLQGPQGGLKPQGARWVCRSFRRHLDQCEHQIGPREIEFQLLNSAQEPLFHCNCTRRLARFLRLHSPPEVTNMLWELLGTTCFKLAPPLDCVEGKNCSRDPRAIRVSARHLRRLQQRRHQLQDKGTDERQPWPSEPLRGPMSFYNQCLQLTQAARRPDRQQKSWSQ
ASAP1 inh = inhibitors of human ASAP1 ArfGAP activity, primary screen, biochemical, fluorescence polarization. AID 624377, 2012. Arf-GAP with SH3 domain, ANK repeat and PH domain-containing protein 1 (Homo sapiens), …. 360,000 tested, 0.19% active. ASAP1-stimulated ARF1 GTP hydrolysis, GDP FP detection. inhibition, % at 16.5 µM; in the data active = inhibition above about 25%;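 note: 0% = vehicle with enzyme and substrate and 100% = no enzyme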
NR1D1 modulator = modulators of Rev-erb alpha DNA binding, primary screen, biochemical, FITC-DNA, fluorescence polarization, uHTS | Rev-erbα–FITC-DNA binding, 90 min | activity, % at 10 µM | 370,000 tested, 0.79% active | AID 1259318, 2017;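 active = activity above about 14%, limit read from the data; passing the limit was not always enough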;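 note: 0% = DMSO wells with 35 nM protein and 100% = DMSO wells with 750 nM protein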
ARFGAP1 inh = inhibitors of rat ARFGAP1 GAP activity, primary screen, biochemical, fluorescence polarization, GDP tracer; Arfgap1-stimulated ARF1 GTP hydrolysis, GDP FP detection; inhibition, % at 16.5 µM; 360,000 tested, 0.26% active;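 active = inhibition above a per-plate limit, mean inhibition of low control wells plus 3 SD, cut at about 25% in these data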;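 note: 0% = DMSO wells with enzyme and 100% = wells lacking Arfgap1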
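system = rat Arfgap1 catalytic domain, aa 1-136 | technique = FP, GDP Alexa 633 tracer displaced from anti-GDP antibody, 620/688 nm | compound = one concentration, 16.5 µM, DMSO 1.26% | medium = HEPES-based buffer, pH 7.5 | timing = compound-enzyme preincubation 20 min, reaction 120 min, detection 60 min, 25 °C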
MsrA inhibitor = bovine MsrA enzyme inhibitors, primary screen, biochemical, absorbance, HTS; Methionine sulfoxide reductase A (Bos taurus); purified bovine MsrA, absorbance read-out; inhibition, % at 15.5 µM; 360,000 tested, 0.75% active;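 note: 0% = vehicle wells with enzyme and 100% = reference inhibitor wells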
MsrA act = bovine MsrA enzyme activators, primary screen, biochemical, absorbance, HTS | Methionine sulfoxide reductase A (Bos taurus) | purified bovine MsrA, absorbance read-out | activation, % at 10.6 µM | 360,000 tested, 0.3% active; in the data active = activation above about 7.5%;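 note: 0% = vehicle and 100% = reference activator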
MsrA conf = bovine MsrA inhibitors, retest, confirmation, biochemical, absorbance, HTS; shares compounds with MsrA inhibitor; AID 651822, 2012; 2,300 tested, 41% active; inhibition, % at 15.5 µM; purified bovine MsrA, absorbance read-out;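 note: coupled to thioredoxin reductase with NADPH and selenocystamine and DMSO as substrate; 0% = vehicle only and 100% = full effect of reference inhibitor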
* hit, by the source's call; . = no result shown. Rows were chosen to be rich in hits. Some 2.7% of all compounds tested hit in one or more screens of this group. Cut-off read from the data, not from the text of the source, unless noted: active = inhibition above about 4.5%; inactive = the rest.

SMILES	sPLA2-III inh	ASAP1 inh	NR1D1 modulator	ARFGAP1 inh	MsrA inhibitor	MsrA act	MsrA conf
CC(C)(C)OC(=O)N1CCC(C(=O)Nc2ccc(C(=O)N3CCCC3)cc2)CC1	3	7	-5	-3	0	0	.
CCN(CCCNC(=O)C1CCC(=O)N1C1CCCC1)c1cccc(C)c1 (centres undefined)	-5	-9	6	2	0	0	.
O=C(NCCc1ccccc1)OCc1cn(Cc2ccccc2F)nn1	7	.	-1	.	.	.	.
CCCCc1nc(SCC(=O)N2CCCC2)c2c(=O)n(C)c(=O)n(C)c2n1	2	1	-2	3	7.5*	-9	6.9*
COc1ccc(C(=O)N(CN2CCCC2=O)c2nccs2)cc1OC	11	-14	0	5	7.5*	-15	5.1*
CCCCNC(=O)C1(C)CCN1C(=O)Cc1ccc(OC)cc1 (centres undefined)	6	12	8	3	-1	-2	.
CCCCn1c(-c2csc(C(C)C)c2)n[nH]c1=S	3	-26	0	-5	1	-4	.
O=[N+]([O-])c1ccc(O)c(C=NNc2ccc(S(=O)(=O)O)cc2)c1	0	-22	6	1	5.3*	-5	6.2*
COc1ccc(C2CC(=O)C3=C(C2)Nc2ccccc2N(C(=O)CCC(=O)O)C3c2ccc(F)cc2)cc1 (centres undefined)	6	7	-5	17	5.0*	-2	4
Cc1cc2nc3c(=O)[nH]c(=O)nc-3n(CC(O)C(O)C(O)CO)c2cc1C (centres undefined)	.	.	2	.	.	.	.
FC(F)(F)c1ccccc1NC(=S)OC1CCC12CCC(c1ccccc1)CC2 (centres undefined)	6	.	-7	.	.	.	.
COc1ccc(N/C=C2\CCOC2=O)cc1	-2	0	-5	6	5.4*	-14	4
CC(NCc1ccco1)C(=O)N1CCOCC1 (centres undefined)	-1	.	5	.	.	.	.
NS(=O)(=O)c1ccc(N/N=C/c2cn(-c3ccccc3)nc2-c2cccs2)cc1	4	13	2	14	7.0*	-4	2
COc1cc(/C=N/Nc2nc3ccccc3[nH]2)ccc1O	-2	17	1	0	4.9*	-4	3
CC(=O)Nc1ccc(NC(=O)C2CCN(c3c(Cc4ccccc4)c(C)nc4ncnn34)CC2)cc1	5	-1	-1	-1	1	-6	.
COCCNC(=O)C1(C)CCN(C(=O)c2ccc3sccc3c2)C1 (centres undefined)	12	-2	1	0	2	-4	.
Cc1ccc(C)c(NC(=O)CN2C(=O)CCSc3ccccc32)c1	8	.	-2	.	.	.	.
COc1nc(NCCN2CCOCC2)nc(Nc2ccc([N+](=O)[O-])cc2)n1	-3	-12	-4	18	4.8*	-13	3
COc1ccc(N2C(=O)/C(=C/c3cccnc3)NC2=S)cc1	7	-9	1	4	0	1	.
O=S1(=O)CCC(N=Cc2ccc(-c3ccc(Cl)cc3)o2)C1 (centres undefined)	10	-5	3	-8	4.8*	-2	4
CCCCn1c(=O)[nH]c(=O)c2c1nc(-c1ccc(OC(F)F)c(OC)c1)n2C	1	3	6	-3	0	-4	.
COc1ccc(/C=N/NC(=O)c2cc(-c3ccccc3)nc3ccccc23)c(OC)c1	-4	10	1	7	5.4*	-6	4
CN(/N=C/c1cccs1)c1cc(=O)n(C)c(=O)[nH]1	7	-1	4	12	9.0*	-8	5.8*
COc1ccc(CC2CCN(c3ncnc4sccc34)CC2)cc1	-12	.	-3	.	.	.	.
SMILES	sPLA2-III inh	ASAP1 inh	NR1D1 modulator	ARFGAP1 inh	MsrA inhibitor	MsrA act	MsrA conf
CSc1nc2ccccc2n1CC(=O)Nc1ccc(C)c(C)c1	-8	11	-2	6	-1	-3	.
CCOC(=O)/C(C#N)=C/c1ccc(OC)c(OC)c1	0	4	0	0	1	-2	.
COc1ccc(/C=C2\CCOC2=O)cc1	8	-3	-1	1	0	-5	.
COc1ccccc1N(C)S(=O)(=O)c1ccc(C(=O)N(C)Cc2cccc(F)c2)cc1	-14	1	-2	1	-1	2	.
CCc1c(C)nc2ncnn2c1Nc1ccc(C(C)=O)cc1	7	-10	0	-2	5.3*	-4	4
CC(Oc1ccc2cc(-c3ccccc3)c(=O)oc2c1)C(=O)NCC1CCC(C(=O)O)CC1 (centres undefined)	0	-8	-7	5	6.3*	-10	4
CN(C)C(=O)COc1ccc2cc(-c3ccccc3)c(=O)oc2c1	4	-3	2	-2	4.7*	-3	3
Nc1n[nH]c(N)c1N=Nc1ccccc1	2	3	-1	2	5.0*	-5	4
CCOC(=O)N/N=C/c1ccc(N2CCOCC2)s1	16	-7	0	-4	5.3*	-12	5.7*
CC1OC(Oc2ccc3ccc(=O)oc3c2-c2c(O)ccc3cc(Oc4ccc5ccc(=O)oc5c4)c(=O)oc23)C(O)C(O)C1O (centres undefined)	1	-3	-5	1	4.8*	-5	4
CCN(CC)C(=O)CC[C@H]1CC[C@]2(CCCN(S(=O)(=O)c3ccccc3)C2)O1	5	.	1	.	.	.	.
CCN1C(=O)/C(=C\N(C(C)=O)c2ccccc2)OC1=S	-1	1	5	1	6.7*	-5	5.0*
CCCc1nc(SCC(=O)Nc2cc(C)on2)c2ccccc2n1	1	1	4	2	2	-5	.
CC(=O)c1ccc(-c2nc3ccccc3n2C)o1	7	-6	-2	-5	6.7*	-1	2
Cc1cc(N2CCOCC2)ccc1/C=C1\NC(=O)N(CC(=O)Nc2ccccc2C)C1=O	0	3	.	3	0	-7	.
CCN(C(=O)CSc1nc2nc(C)cc(C)n2n1)c1ccccc1	17	17	10	3	4.8*	-2	2
CCOC(=O)c1sc(NC(=O)C2=COCCO2)c(C#N)c1C	-4	-4	1	3	5.8*	-3	2
